Broadly, the IC50 is the midpoint of a concentration-inhibition curve. Read a low IC50 as higher potency.

In assay [1] the test system is L1210. As to the kind of experiment: Antitumor activity was determined against the ip implanted L1210 leukemia in mice by percent increase in life span at 26 and 51 mg/kg (treatment of 1-5qd schedule) dosage. The class given is functional, Mus musculus. Particulars: route intraperitoneal. An outline of the steps:
(§1)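 DBA/2J mice in groups of 6 (wt 23-28 g) were inoculated ip with 1×10^6 L1210 cells on day 0. Dosing was ip from 24 h, in 0.9% NaCl with 0.5% Tween-80 (conjugates sonicated), across a range of doses. Mice were observed daily until death or 45 days. Median T/C was computed from survivors per NCI protocols, and ILS = (T/C − 1)×100.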

Assay [2] deals with L1210. As to the kind of experiment: Antitumor activity was determined against the ip implanted L1210 leukemia in mice by percent increase in life span at 131 and 258 mg/kg (treatment of 1qd schedule) dosage. It counts as functional, Mus musculus. Particulars: route intraperitoneal. The method in brief: as §1
The subject of assay [3] is L1210. As to the kind of experiment: Antitumor activity was determined against the ip implanted L1210 leukemia in mice by change in […] at 26 and 51 mg/kg (treatment of 1-5qd schedule) dosage. Particulars: route intraperitoneal. The class given is functional, Mus musculus. The method in brief:
(§2)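 DBA/2J mice, 6 per group (wt 23-28 g), inoculated ip with 1×10^6 L1210 cells on day 0. Treatment was given ip in 0.9% NaCl with 0.5% Tween-80, starting 24 h later. Weight change was taken on day 8. Mice were observed daily until death or 45 days. Median survival T/C and %ILS = (T/C − 1) × 100 came from survivors per NCI protocols, and 45-day survivors were counted.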

The test system of assay [4] is L1210. As to the kind of experiment: Antitumor activity against the ip implanted L1210 leukemia in mice expressed as optimal dose (1-5qd treatment schedule) required to produce greatest increase in life span was determined. The class given is functional, Mus musculus. An outline of the steps:
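DBA/2J mice, groups of 6 (23-28 g), were inoculated ip with 1 × 10^6 L1210 cells on day 0. Dosing was ip from 24 h, in 0.9% NaCl with 0.5% Tween-80 (sonicated solution or suspension). Mice were observed daily until death or day 45. Median survival T/C followed NCI protocols, and ILS = (T/C − 1) × 100. Active range means doses giving ILS ≥25%; optimal dose means greatest ILS.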

The test system of assay [5] is L1210. As to the kind of experiment: Antitumor activity was determined against the ip implanted L1210 leukemia in mice by median survival time at 131 adn 258 mg/kg (treatment of 1qd schedule) dosage; 8.0/8.0. The following applies: route intraperitoneal.
For assay [6], the system named is L1210. As to the kind of experiment: Antitumor activity was determined against the ip implanted L1210 leukemia in mice by 45-day survivors in mice at 131 and 258 mg/kg (treatment of 1qd schedule) dosage. It counts as functional, Mus musculus. The following applies: route intraperitoneal. An outline of the steps:
as §1

The subject of assay [7] is L1210. As to the kind of experiment: Antitumor activity was determined against the ip implanted L1210 leukemia in mice by median survival time at 26 and 51 mg/kg (treatment of 1-5qd schedule) dosage; 11.0/8.0. The following applies: route intraperitoneal.
For assay [8], the system named is L1210. As to the kind of experiment: Antitumor activity was determined against the ip implanted L1210 leukemia in mice by range in survival days at 131 and 258 mg/kg (treatment of 1qd schedule) dosage; Range is 8-9. The class given is functional, Mus musculus. Particulars: route intraperitoneal. The method in brief: (§3)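 DBA/2J mice, 23-28 g, in groups of 6, were inoculated ip with 1×10^6 L1210 cells on day 0. Dosing was ip starting 24 h later on the stated daily schedules. Conjugates were given as sonicated solutions and reference prodrugs as suspensions in 0.9% NaCl with 0.5% Tween-80. Mice were observed daily until death or 45 days. Median survival T/C was calculated from survivors per NCI protocols.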

For assay [9], the system named is L1210. As to the kind of experiment: Antitumor activity was determined against the ip implanted L1210 leukemia in mice by change in […] at 131 and 258 mg/kg (treatment of 1qd schedule) dosage. The class given is functional, Mus musculus. The following applies: route intraperitoneal. The method in brief: as §2
Assay [10] concerns L1210. As to the kind of experiment: Antitumor activity was determined against the ip implanted L1210 leukemia in mice by range in survival days at 26 and 51 mg/kg (treatment of 1-5qd schedule) dosage; Range is 11-12. The class given is functional, Mus musculus. Particulars: route intraperitoneal. The method in brief:
as §3

For assay [11], the system named is L1210. As to the kind of experiment: Antitumor activity was determined against the ip implanted L1210 leukemia in mice by 45-day survivors in mice at 26 and 51 mg/kg (treatment of 1-5qd schedule) dosage. It counts as functional, Mus musculus. Particulars: route intraperitoneal. An outline of the steps: as §1
The next assay concerns Glioblastoma cell line. As to the kind of experiment: Compound was tested for the inhibition of glioblastoma. The class given is functional, cell-based. Particulars: Homo sapiens. The method in brief: (§4)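 Human leukemia and solid tumor cells in culture were exposed to compound for 48 h. Viability was scored by trypan blue dye exclusion. IC50 (50% inhibition) was estimated from response curves of three separate experiments.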

The subject of the next assay is AMML. As to the kind of experiment: Compound was tested for the inhibition of AMML (acute myelomonocytic leukemia). The class given is functional, cell-based. The following applies: Homo sapiens. The method in brief: as §4
The test system of another assay is HL-60. As to the kind of experiment: Compound was tested for the inhibition of human HL60 Leukemia. The class given is functional, cell-based. An outline of the steps: as §4
The subject of assay [12] is Small cell lung cancer cell line. As to the kind of experiment: Compound was tested for the inhibition of small cell lung cancer. Particulars: Homo sapiens. It counts as functional, cell-based. An outline of the steps:
as §4

Another assay deals with CML/BC. As to the kind of experiment: Compound was tested for the inhibition of CML/BC(chronic myeloid leukemia, blast crisis). It counts as functional, cell-based. Particulars: Homo sapiens. An outline of the steps:
as §4

The next assay deals with NSCLC. As to the kind of experiment: Compound was tested for the inhibition of non- small cell lung cancer. The following applies: Homo sapiens. It counts as functional, cell-based. The method in brief: as §4

“And” between values parts separate entries of the source, which are not always exact repeats. Equal entries are not always repeated.

For the molecule `CCCCCCCCCCCCCCCCOCC(COP(=O)(O)O)OC(=O)CCCCCCCCCCCCCCC.Nc1ccn([C@@H]2O[C@H](COP(=O)(O)O)[C@@H](O)[C@@H]2O)c(=O)n1` (racemic), the figures for the ILS in the assay with L1210 [1] and with L1210 [2] were 38 and 0, respectively. Moreover, the results for the Weight change with L1210 [3] and in the assay with L1210 [9] were 1.1 g mouse-1 and -0.8 g mouse-1, respectively. Also, the Optimal dose in the assay with L1210 [4] is 26 mg and 51 mg. The median survival time in the assay with L1210 [5] was determined as 8 days; with L1210 [7] it was 11 days. Also, the Survivors with L1210 [6] and in the assay on L1210 [11] was 0 in each case. In addition, the Range in the assay on L1210 [8] was 8; in the assay on L1210 [10], 11.
Take `CCCCCCCCCCCCCCCCCCOCC(COP(=O)([O-])OCC[N+](C)(C)C)OC.Nc1ccn([C@@H]2O[C@H](CO)[C@@H](O)[C@@H]2O)c(=O)n1` (configuration not stated): the IC50 was 27 µM with Glioblastoma cell line; 1350 nM in the assay on AMML; 260 nM in the assay on HL-60; 38 µM in [12]; 250 nM in the assay on CML/BC; 34 µM in the assay on NSCLC.

The values above are taken from ChEMBL document CHEMBL1123247, “Nucleoside conjugates. 7. Synthesis and antitumor activity of 1-beta-D-arabinofuranosylcytosine conjugates of ether lipids” (J Med Chem, 1986).
